Assay outcomes as filed in PubChem.
Neddyl block = cullin neddylation inhibition; inhibition, % at 25 µM; TR-FRET cullin neddylation, biochemical; P61081+Q13564; hit rate 0.58% among 360,000; in the data active = inhibition above about 36%
TbMetRS inhib = blocks T. brucei methionyl-tRNA synthetase activity. inhibition, % at 11.9 µM. hit rate 0.4% among 360,000. purified T. brucei MetRS, ATP depletion, Kinase-Glo luminescence;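 active = inhibition above a per-plate cutoff of the control wells' mean inhibition plus 3 SD, cut at about 5.5% in these data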
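Assay system: T. brucei methionyl-tRNA synthetase, purified | Medium: HEPES buffer with MgCl2, KCl, DTT, spermine, BSA, pyrophosphatase | Compound: 11.9 µM single point | Incubation: 15 min enzyme-compound preincubation, 2 h reaction, 10 min detection, 25 °C | Measured by: Kinase-Glo luciferase luminescence reporting remaining unconsumed ATP | Measure: % inhibition normalized to control-well medians | Replication: Singlicate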
Rpn11 block = blocks the human proteasome subunit Rpn11 | inhibition, % at 20 µM | human 26S proteasome, Ub4-pepOG fluorescence polarization; 20S core pre-blocked with epoxomicin | hit rate 0.59% among 360,000 | O00487;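 active = inhibition at 20 µM, scaled to each plate's controls, above about 33%, limit read from the data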
Target sequence (O00487 whole entry, looked up): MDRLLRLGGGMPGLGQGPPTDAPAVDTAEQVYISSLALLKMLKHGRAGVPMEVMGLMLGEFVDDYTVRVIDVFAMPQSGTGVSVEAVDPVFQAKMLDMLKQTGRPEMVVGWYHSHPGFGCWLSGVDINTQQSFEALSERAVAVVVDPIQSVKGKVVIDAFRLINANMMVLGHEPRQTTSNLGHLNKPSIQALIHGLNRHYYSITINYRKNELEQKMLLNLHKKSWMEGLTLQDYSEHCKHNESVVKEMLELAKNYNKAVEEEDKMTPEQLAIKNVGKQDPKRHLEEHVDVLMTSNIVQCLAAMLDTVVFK
CSN deneddyl inh = blocks human CSN-mediated cullin deneddylation; hit rate 0.38% among 360,000; inhibition, % at 12.5 µM; Purified CSN, SCF-Nedd8-OG deneddylation, fluorescence polarization; Q92905;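 active = pattern-corrected inhibition above about 35%, with an unprinted fluorescence ratio check between 0.5 and 1.5, limit read from the data, passing the limit was not always enough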
Target sequence (Q92905 whole entry, looked up, one chain of several): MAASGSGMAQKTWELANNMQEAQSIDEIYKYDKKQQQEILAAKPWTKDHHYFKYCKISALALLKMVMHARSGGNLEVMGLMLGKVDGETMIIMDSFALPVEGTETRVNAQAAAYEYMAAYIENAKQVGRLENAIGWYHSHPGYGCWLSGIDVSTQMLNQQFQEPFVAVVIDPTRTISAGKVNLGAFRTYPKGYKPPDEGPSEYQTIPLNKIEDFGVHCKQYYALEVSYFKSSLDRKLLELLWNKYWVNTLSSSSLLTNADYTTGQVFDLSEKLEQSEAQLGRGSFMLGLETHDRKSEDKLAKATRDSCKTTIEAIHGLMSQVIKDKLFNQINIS
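Assay system: HEK293T-derived human Csn5 enzyme; quantity: 0.24 nM enzyme; medium: Tris/NaCl/DTT buffer, pH 7.5; also added: substrate SCFSkp2-Nedd8OG, 10 nM; doses: 12.5 µM compound; schedule: 90 min reaction at room temperature; signal: FP; read-out: % inhibition of substrate cleavage by Csn5; benchmarks: substrate-only high control, full reaction low control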
PREPL inh = inhibits the human prolyl oligopeptidase-like enzyme. inhibition, % at 5.96 µM. recombinant PREPL, fluorescence polarization activity-based probe. hit rate 0.68% among 320,000. AID 2751; in the data active = inhibition above about 43%
HNF4A DNA FP = change in binding of human HNF4 alpha to DNA. HNF4a-FITC DNA binding, fluorescence polarization, 1 h. hit rate 0.3% among 360,000. P41235. activity change, % at 10 µM; in the data active = activity change above about 30%, passing the limit was not always enough
Neddyl inh conf = cullin neddylation inhibition, confirmation | shares compounds with Neddyl block | TR-FRET cullin neddylation biochemical assay | calls only at 25 µM | hit rate 13% among 1,800 | AID 652217; in the data active = inhibition above about 40%;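 note: neddylation substrate is the cullin 1 ring ligase complex with SKP2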
Hits are given with their value; n = inactive; x = no result given; + = active, no number. Compounds with a hit are over-represented: about 2.4% of the library has one in this group of screens.

SMILES | Neddyl block | TbMetRS inhib | Rpn11 block | CSN deneddyl inh | PREPL inh | HNF4A DNA FP | Neddyl inh conf
COc1cc(/C=C/C(=O)OCC(=O)N2CCN(S(=O)(=O)c3ccc(C)cc3C)CC2)ccc1O | 48 | n | n | n | n | n | n
COc1ccc(-c2ccc(C3C(C#N)=C(N)Oc4n[nH]c(C)c43)o2)cc1 (stereo unspecified) | n | n | 73 | n | n | 61 | x
O=C1CCC[C@@H]2C=C[C@H](c3ccc(Br)cc3)[C@H]3CCN1[C@@H]32 | n | n | x | n | x | n | x
CCN1C(=O)c2cccc3c(S(=O)(=O)NCc4ccco4)ccc1c23 | 51 | n | n | n | n | n | n
COC(=O)c1cc(NC(=O)c2ccc(OC)cc2)c(=O)oc1C | n | n | n | n | n | n | x
COc1ccc(C(=O)NC2CC3CCCC(C2)N3Cc2ccccc2)c(OC)c1 (stereo unspecified) | 42 | n | n | n | n | n | n
CC(C)C(=O)Nc1nnc(S(=O)(=O)N(C)c2ccc(Cl)cc2)s1 | n | n | n | n | x | n | x
Cn1cnnc1SCC(=O)Nc1ccc(N2CCCCC2)cc1 | n | n | n | n | n | n | x
Fc1cc2[nH]c(=S)[nH]c2cc1Cl | 38 | n | n | n | n | n | n
Cc1cccc2sc(NNC(=O)c3cc(=O)c4ccccc4o3)nc12 | n | n | n | n | n | n | x
CC1(C)Cc2c(C#N)c(NCCO)nc(-c3ccco3)c2CO1 | 39.2 | n | n | n | n | n | x
COc1cccc(/C=C/C(=O)N2CCN(S(=O)(=O)c3ccccc3)CC2)c1 | 41 | n | n | n | x | n | n
Cn1cncc1C#Cc1ccc2cc(C(C)(C)O)oc(=O)c2c1 | n | n | n | n | n | n | x
COCc1cc(C)nc2sc(C(=O)N3CCN(c4ccccc4)CC3)c(N)c12 | 41 | n | n | n | n | n | n
CCC(=O)Nc1cccc(NC(=S)NC(=O)c2ccccc2)c1 | n | n | n | n | n | n | x
COc1cccc(/C=N/Nc2ccc([N+](=O)[O-])cc2)c1O | n | n | n | n | n | n | x
Cc1ccc(OCc2ccc(C(=O)Nc3cc(C)on3)o2)c([N+](=O)[O-])c1 | n | n | n | n | n | n | x
Cc1ccccc1C(=O)N1CCC1(C)C(=O)NC(C)C (stereo unspecified) | n | n | n | n | x | n | x
O=C(COC(=O)c1ccco1)Nc1ccc(N2CCOCC2)cc1 | n | n | n | n | x | n | x
CN1CCN(CC(=O)Nc2cc(N(C)C)nc3ccccc23)CC1 | 40 | n | n | n | n | n | n
CCN(CC)CCN(C(=O)c1cc2c(ccc3ccccc32)oc1=O)c1nc2cc3c(cc2s1)OCCO3 | 56 | n | n | n | n | n | n
CC12CCC(=O)C=C1C(F)CC1C2C(O)CC2(C)C1CCC2(O)C(=O)CO (stereo unspecified) | n | n | n | n | x | n | x
CCCn1c(N)c(N(CCOC)C(=O)c2cc(C)cc(C)c2)c(=O)[nH]c1=O | n | n | n | n | n | 35 | x
COc1ccc(OC)c(-c2csc3nnc(SCC(=O)Nc4ccc(NC(C)=O)cc4)n23)c1 | n | n | n | n | n | n | x
Cn1c2ccc(F)cc2c2ncn(CCCN(CCO)CCO)c(=O)c21 | 37.9 | n | n | n | n | n | n
SMILES | Neddyl block | TbMetRS inhib | Rpn11 block | CSN deneddyl inh | PREPL inh | HNF4A DNA FP | Neddyl inh conf
O=C1CN(CC(=O)Nc2cccc(Cl)c2Cl)c2ccccc2N1 | n | n | x | n | n | 35 | x
O=c1cc(-c2ccco2)oc2ccccc12 | 40 | n | n | n | x | n | +
CCN(CC)CCNc1cccc2sc3ccccc3c(=O)c12 | n | n | n | n | x | n | x
COc1ccc(-c2cc(C(=O)Nc3ccc(OC)c(OC)c3)no2)cc1 | 40.2 | n | n | n | n | n | n
COc1ccccc1/C=N/NC(=O)c1ccccc1Cl | n | n | n | n | n | n | x
Nc1nnc(-c2cc3ccccc3oc2=O)s1 | 47 | n | n | n | n | n | +
C(=Nc1cccc2c(N=Cc3ccco3)cccc12)c1ccco1 | n | n | n | n | 55 | n | x
O=C(NCCN1CCN(c2ccccc2F)CC1)c1cccn2c(=O)c3ccccc3nc12 | 43 | n | n | n | n | n | x
Cc1ccccc1C(=O)N1CCN(c2nc(N3CCOCC3)nc(N3CCOCC3)n2)CC1 | n | n | n | n | n | n | x
CCCc1cc(=O)oc2c(C)c(OCC(=O)N3CCC[C@@H]3C(=O)O)ccc12 | 45.7 | n | n | n | n | n | n
COCc1[nH]nc2c1C(c1ccc(OC)cc1)C(C#N)=C(N)O2 (stereo unspecified) | n | n | n | n | n | n | x
CCCCCNC(=O)C(c1ccncc1)n1c(=O)c(-c2ccccc2)nc2ccccc21 (stereo unspecified) | 45 | n | x | n | x | n | n
Cc1cc(=O)oc2cc(OCC(=O)NCCCN3CCOCC3)ccc12 | n | n | n | n | n | n | x
CCOC(=O)c1nsnc1NCCSC(=N)N | 40 | n | n | n | n | n | n
CCOc1ccccc1NC(=O)Cn1c(=O)c(OCC)nc2cnccc21 | n | n | n | n | n | n | x
CCc1nc2scc(-c3cccs3)c2c(=O)o1 | n | n | n | n | n | n | x
CCOC(=O)c1cccc(N/C=C/C(=O)c2ccc(OC)c(OC)c2)c1 | n | n | n | 92 | n | n | x
N#Cc1ccc(C(C(=O)NC2CCCCC2)n2c(=O)c(-c3ccccc3)nc3ccccc32)cc1 (stereo unspecified) | n | n | x | n | x | n | x
CC(C)NC(=O)/C(=C/c1ccco1)c1ccccc1 | 39 | n | n | n | n | n | n
CN(C)CCN(C(=O)/C=C/c1cccs1)c1nc2ccc(Br)cc2s1 | 40 | n | n | n | n | n | n
Cc1csc2ncc(C(=O)NCCc3ccccc3)c(=O)n12 | 46.7 | n | n | n | n | n | n
Cc1ccc(NS(=O)(=O)c2cccc(C(=O)N/N=C/c3ccc4c(c3)OCCO4)c2)c(C)c1 | 49 | n | n | n | n | n | n
CC(OC(=O)c1snc(C(=O)NC2CCCCC2)c1N)C(=O)NC(C)(C)C (stereo unspecified) | 40 | n | n | n | n | n | +
Cn1nnnc1SCc1nc2scc(-c3ccc(Cl)cc3)c2c(=O)[nH]1 | n | n | x | n | n | 39 | x
N#C/C(C(N)=O)=C1/SC(Cc2ccc(F)cc2)C(=O)N1c1ccccc1 (stereo unspecified) | n | n | n | n | n | n | x
COc1cccc(-c2cnc3c(NC=O)cc(-c4ccncc4)cn23)c1 | n | n | n | n | x | n | x
Cc1cnc(NC(=O)c2ccc(-c3nc4ccccc4s3)o2)s1 | 41 | n | n | n | n | n | n
